This is an account of results in ChEMBL document CHEMBL3580551, “Soudanones A-G: Antifungal Isochromanones from the Ascomycetous Fungus Cadophora sp. Isolated from an Iron Mine” (2015).

Activity calls are given as the source filed them. The calls are words filed in the database; no cut-off is given here.

The subject of one experiment is Plasmodium falciparum. Put plainly: Antiplasmodial activity against Plasmodium falciparum NF54 assessed as inhibition of microbial growth at 10 ug/ml by [3H]hypoxanthine incorporation assay. Type of experiment: functional, organism-based. The procedure, abridged:
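In vitro screen against the drug-sensitive P. falciparum NF54 strain using a modified [3H]hypoxanthine incorporation assay. Chloroquine and artesunate were run as positive controls.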

In the next experiment the test system is Candida albicans. As to the kind of experiment: Antimicrobial activity against Candida albicans ATCC 10231 assessed as inhibition of microbial growth by microbroth dilution assay. Type of experiment: functional. The procedure, abridged: (§1)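 Antifungal broth microdilution test against the yeast strain (C. albicans ATCC 10231 or C. neoformans ATCC 66031). Amphotericin B at 2 μg/mL served as the control antifungal. MIC values were taken from the broth panel.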

Another experiment deals with Cryptococcus neoformans. As to the kind of experiment: Antimicrobial activity against Cryptococcus neoformans ATCC 66031 assessed as inhibition of microbial growth by microbroth dilution assay. Type of experiment: functional. The procedure, abridged:
as §1

In another experiment the test system is Enterococcus faecalis. Put plainly: Antimicrobial activity against vancomycin-resistant Enterococcus faecalis ATCC 51299 assessed as inhibition of microbial growth by microbroth dilution assay. Type of experiment: functional. The procedure, abridged: (§2)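 Broth microdilution susceptibility test; the read-out is MIC. The reference antibiotic was tetracycline at 10 μg/mL for MRSA ATCC 43300 and penicillin G at 10 μg/mL for E. faecalis ATCC 51299.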

The test system of a further experiment is Acinetobacter baumannii. As to the kind of experiment: Antimicrobial activity against Acinetobacter baumannii ATCC 19606 assessed as inhibition of microbial growth by microbroth dilution assay. Type of experiment: functional. The method, boiled down:
(§3)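 Broth microdilution susceptibility test against the listed ATCC bacterial strain. Tetracycline at 10 μg/mL served as the positive-control antibiotic. Growth inhibition was read in broth, with MIC values reported.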

Another experiment deals with Staphylococcus aureus. As to the kind of experiment: Antimicrobial activity against methicillin-resistant Staphylococcus aureus ATCC 43300 assessed as inhibition of microbial growth by microbroth dilution assay. The class given is functional. The method, boiled down:
as §2

The test system of another experiment is Pseudomonas aeruginosa. Put plainly: Antimicrobial activity against Pseudomonas aeruginosa ATCC 27853 assessed as inhibition of microbial growth by microbroth dilution assay. Type of experiment: functional. The method, boiled down: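 Broth microdilution susceptibility test against P. aeruginosa ATCC 27853. Tetracycline at 50 μg/mL served as the positive-control antibiotic. Growth inhibition was read in broth, with MIC values reported.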

The next experiment relates to Klebsiella pneumoniae. Put plainly: Antimicrobial activity against Klebsiella pneumoniae ATCC 13883 assessed as inhibition of microbial growth by microbroth dilution assay. Type of experiment: functional. The method, boiled down: as §3
The test system of another experiment is Escherichia coli. Put plainly: Antimicrobial activity against Escherichia coli ATCC 25922 assessed as inhibition of microbial growth by microbroth dilution assay. Type of experiment: functional. The method, boiled down: as §3
The next experiment has as its system Bacillus subtilis. Put plainly: Antimicrobial activity against Bacillus subtilis ATCC 6633 assessed as inhibition of microbial growth by microbroth dilution assay. The class given is functional. The method, boiled down:
as §3

Regarding `CCCCCCC[C@@H]1Cc2c(C)c(O)c(C(=O)O)c(O)c2CO1`, in the experiment on Plasmodium falciparum, the “growth inhibition (GI)” value is “inactive”. In addition, the MIC is over 100 µg/mL in the experiment on Candida albicans and 35 µg/mL in the experiment with Cryptococcus neoformans.

Consider `O=C(O)CCCCCC[C@@H]1Cc2cc(O)cc(O)c2C(=O)O1`, for which the MIC in the experiment on Enterococcus faecalis, with Candida albicans, in the experiment on Acinetobacter baumannii, with Staphylococcus aureus, in the experiment on Cryptococcus neoformans and with Pseudomonas aeruginosa was over 100 µg/mL each time. Also, the MIC in the experiment with Klebsiella pneumoniae, in the experiment with Escherichia coli and in the experiment on Bacillus subtilis was over 100 µg/mL in each case.

Take `Cc1c(O)cc(O)c2c1C[C@@H](CCCCCC(C)O)OC2=O` (some centres not stated): the MIC in the experiment with Enterococcus faecalis, in the experiment on Candida albicans, in the experiment on Acinetobacter baumannii, in the experiment on Staphylococcus aureus, in the experiment on Cryptococcus neoformans and with Pseudomonas aeruginosa was over 100 µg/mL each time. In addition, the MIC in the experiment with Klebsiella pneumoniae, in the experiment on Escherichia coli and in the experiment with Bacillus subtilis was over 100 µg/mL each time.

As to `Cc1c(O)cc(O)c2c1C[C@@H](CCCCCCCO)OC2=O`, the MIC in the experiment on Enterococcus faecalis, with Candida albicans, with Acinetobacter baumannii, in the experiment with Staphylococcus aureus, with Cryptococcus neoformans and with Pseudomonas aeruginosa was over 100 µg/mL each time. For the same molecule, the MIC in the experiment with Klebsiella pneumoniae, in the experiment on Escherichia coli and in the experiment on Bacillus subtilis was over 100 µg/mL in each case.

Take `CCCCCCC[C@@H]1Cc2c(C)c(O)cc(O)c2CO1`: the MIC with Enterococcus faecalis, with Candida albicans, in the experiment with Acinetobacter baumannii, in the experiment on Staphylococcus aureus, with Cryptococcus neoformans and in the experiment on Pseudomonas aeruginosa was over 100 µg/mL each time. Also, the MIC with Klebsiella pneumoniae, in the experiment with Escherichia coli and in the experiment with Bacillus subtilis was over 100 µg/mL throughout.

Take `C[C@@H]1[C@H](O)[C@@H](C)/C=C/C=C/C=C/C=C/C=C/C=C/C=C/[C@H](O[C@@H]2O[C@H](C)[C@@H](O)[C@H](N)[C@@H]2O)C[C@@H]2O[C@](O)(C[C@@H](O)C[C@@H](O)[C@H](O)CC[C@@H](O)C[C@@H](O)CC(=O)O[C@H]1C)C[C@H](O)[C@H]2C(=O)O` [AMPHOTERICIN B]: the MIC in the experiment with Candida albicans and in the experiment on Cryptococcus neoformans was 0.2 µg/mL in each case.

As to `CCCCCCC[C@@H]1Cc2c(C)c(O)cc(O)c2C(=O)O1`, the “growth inhibition (GI)” value in the experiment on Plasmodium falciparum is “inactive”. Further, the minimal inhibitory concentration (MIC) was over 100 µg/mL in the experiment with Candida albicans and 40 µg/mL in the experiment on Cryptococcus neoformans.

Regarding `CC(=O)CCCCC[C@@H]1Cc2c(C)c(O)cc(O)c2C(=O)O1`, the MIC in the experiment on Enterococcus faecalis, in the experiment on Candida albicans, with Acinetobacter baumannii, in the experiment with Staphylococcus aureus, in the experiment on Cryptococcus neoformans and in the experiment on Pseudomonas aeruginosa was over 100 µg/mL each time. Further, the MIC with Klebsiella pneumoniae, in the experiment with Escherichia coli and in the experiment with Bacillus subtilis was over 100 µg/mL in each case. In the experiment with Plasmodium falciparum, the “growth inhibition (GI)” value is “inactive”.

Regarding `Cc1c(O)cc(O)c2c1C[C@@H](CCCCCCC(=O)O)OC2=O`, the MIC in the experiment with Enterococcus faecalis, in the experiment with Candida albicans, in the experiment on Acinetobacter baumannii, in the experiment on Staphylococcus aureus, in the experiment on Cryptococcus neoformans and in the experiment on Pseudomonas aeruginosa was over 100 µg/mL each time. In addition, the MIC in the experiment on Klebsiella pneumoniae, in the experiment on Escherichia coli and in the experiment with Bacillus subtilis was over 100 µg/mL throughout.

In the case of `O=C1CC[C@H](O)c2cccc(O)c21`, the “growth inhibition (GI)” value with Enterococcus faecalis, with Acinetobacter baumannii, in the experiment on Staphylococcus aureus, in the experiment on Pseudomonas aeruginosa, in the experiment on Klebsiella pneumoniae and in the experiment on Escherichia coli was “inactive” throughout. Also, the “growth inhibition (GI)” value in the experiment on Bacillus subtilis is “inactive”. Also, the MIC is 40 µg/mL in the experiment with Candida albicans and 30 µg/mL in the experiment with Cryptococcus neoformans.
